Source: PubChem BioAssay (several laboratories)
TLR4 MyD88 comp: blocks binding of human TLR4 to MyD88 | HeLa CL3-4 TLR4/MyD88 BLA complementation, FRET ratio | 200,000 compounds, 0.18% hits | O00206+Q99836 | inhibition, % at 8.4 µM; in the data active means inhibition above about 25%;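 further: 0% = vehicle and 100% = reference inhibitor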
NOD2 RIPK2 PPI: NOD2-RIPK2 protein interaction inhibition. inhibition, % at 4.98 µM. 360,000 compounds, 0.38% hits. CHO BLA complementation NOD2-RIPK2, CCF4 ratio; in the data active means inhibition above about 21%;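 further: 0% = vehicle only and 100% = reference blocker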
SR-BI DiI-HDL act: SR-BI HDL lipid transfer activation; CHO ldlA[mSR-BI] cells, DiI-HDL uptake fluorescence, 3 h; 100 = double the neutral-control signal; activation, % at 12.5 µM; 320,000 compounds, 0.096% hits; AID 504775;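 active means mean replicate activation of at least 60% and every replicate at or above 60%; inconclusive means mean or all-replicate condition met, but not both; inactive means mean below 60% and not all replicates reaching 60%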;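 further: 0% = median plate neutral-control signal and 100% = twice that signal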
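Test system: SR-BI-overexpressing, LDLR-lacking CHO cells. Measured by: DiI fluorescence, bottom read. Medium: Ham's F12 with 0.5% BSA, HEPES 25 mM, pH 7.4. Timing: 3 h uptake period with compound, 37 °C.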
TLR9-MyD88 block: TLR9-MyD88 interaction inhibition; 340,000 compounds, 0.21% hits; Q9NR96+Q99836; inhibition, % at 4.98 µM; AID 504734; CHO BLA complementation TLR9-MyD88, CCF4 FRET ratio;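 active means inhibition above the mean over all tested compounds plus 3 SD, cut at about 21% in these data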;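 further: 0% = DMSO only wells and 100% = clavulanate BLA inhibitor control wells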
Target sequence (Q99836 whole entry, looked up): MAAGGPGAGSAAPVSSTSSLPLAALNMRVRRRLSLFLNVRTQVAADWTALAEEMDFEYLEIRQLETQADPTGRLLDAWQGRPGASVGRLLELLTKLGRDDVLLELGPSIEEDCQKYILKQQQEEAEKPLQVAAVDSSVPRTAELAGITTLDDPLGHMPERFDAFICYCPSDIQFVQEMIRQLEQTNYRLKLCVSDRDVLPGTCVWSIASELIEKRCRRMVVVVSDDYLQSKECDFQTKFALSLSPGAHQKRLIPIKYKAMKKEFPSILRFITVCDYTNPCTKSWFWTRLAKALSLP
Target sequence (Q9NR96 whole entry, looked up): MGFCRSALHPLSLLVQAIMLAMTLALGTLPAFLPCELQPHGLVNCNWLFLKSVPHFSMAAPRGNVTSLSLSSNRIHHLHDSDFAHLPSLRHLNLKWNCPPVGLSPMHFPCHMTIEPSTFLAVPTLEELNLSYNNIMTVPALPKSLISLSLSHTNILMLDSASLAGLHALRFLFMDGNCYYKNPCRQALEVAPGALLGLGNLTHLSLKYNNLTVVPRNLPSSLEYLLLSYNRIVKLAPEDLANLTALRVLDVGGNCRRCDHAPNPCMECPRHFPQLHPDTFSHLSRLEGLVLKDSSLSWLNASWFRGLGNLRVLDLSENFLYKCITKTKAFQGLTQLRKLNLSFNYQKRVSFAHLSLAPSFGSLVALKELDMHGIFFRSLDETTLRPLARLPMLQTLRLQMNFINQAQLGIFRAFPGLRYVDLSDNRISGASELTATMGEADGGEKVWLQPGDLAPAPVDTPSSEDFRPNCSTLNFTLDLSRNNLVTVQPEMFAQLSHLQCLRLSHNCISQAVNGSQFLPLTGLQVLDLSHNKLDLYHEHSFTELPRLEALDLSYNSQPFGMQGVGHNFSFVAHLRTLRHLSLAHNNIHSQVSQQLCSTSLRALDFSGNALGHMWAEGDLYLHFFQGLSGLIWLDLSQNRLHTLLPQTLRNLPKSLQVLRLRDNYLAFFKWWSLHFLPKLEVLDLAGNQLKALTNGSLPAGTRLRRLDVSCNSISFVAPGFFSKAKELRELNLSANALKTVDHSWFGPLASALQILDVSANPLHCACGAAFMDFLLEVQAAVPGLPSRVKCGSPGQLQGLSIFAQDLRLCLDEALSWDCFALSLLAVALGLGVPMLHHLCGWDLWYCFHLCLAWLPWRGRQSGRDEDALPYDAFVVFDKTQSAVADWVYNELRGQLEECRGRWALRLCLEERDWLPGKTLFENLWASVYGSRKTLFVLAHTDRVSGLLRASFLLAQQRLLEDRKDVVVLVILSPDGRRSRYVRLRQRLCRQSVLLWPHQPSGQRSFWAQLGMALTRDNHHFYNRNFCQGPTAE
SR-BI HDL uptake: blocks mouse SR-BI lipid uptake from DiI-HDL | inhibition, % at 12.5 µM | 320,000 compounds, 0.96% hits | ldlA[mSR-BI] CHO cells, DiI-HDL uptake fluorescence, 3 h | AID 488896;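 active means mean replicate inhibition of at least 70% and a set share of replicates each scoring 70 or more; inconclusive means meets just one of the two criteria; inactive means fails both criteria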;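 further: 0% = median of neutral control wells and 100% = median of positive control wells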
Lipid droplet: modulators of hepatic lipid droplet formation; AID 1656; 240,000 compounds, 0.4% hits; AML12 mouse hepatocytes, oleate lipid droplets, BODIPY imaging; inhibition, % at 6.5 µM;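 active means lipid droplet intensity inhibited by at least 50%, with more than 500 cells counted; inconclusive means wells with under 300 cells, treated as cytotoxic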
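Assay system: AML12 hepatocytes (mouse) / Also added: 100 µM oleic acid challenge / Times: overnight treatment with compound plus oleate / Detection: high-content imaging of BODIPY-stained droplets and DAPI nuclei / Evaluation: % inhibition of lipid droplet signal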
The depositor's hits bear a star; ? = inconclusive; . = no result shown. Shown are actives, neighbours in structure and some others; about 1.6% of the full set was active somewhere.

SMILES	TLR4 MyD88 comp	NOD2 RIPK2 PPI	SR-BI DiI-HDL act	TLR9-MyD88 block	SR-BI HDL uptake	Lipid droplet
C=CCNc1nc(Nc2ccc([N+](=O)[O-])cc2)nc(N2CCCC2)n1	2	-10	-76	-4	76*	4
COc1ccccc1Nc1nc(-c2sc(NC(=O)c3ccco3)nc2C)cs1	-13	-11	-85	1	85*	.
CC(C)Oc1ccc(C(=O)Nc2c3c(nn2C(C)(C)C)CS(=O)(=O)C3)cc1	.	-5	-28	8	28	2
CCCC(C)C(=O)Nc1nc(C)c(-c2csc(Nc3cc(Cl)ccc3C)n2)s1 (stereo unspecified)	-9	-14	-82	-1	82*	.
Cc1ccc(NC(=O)c2ccc3c(=O)n4c(nc3c2)CCC4)cc1S(=O)(=O)N(C)C	.	1	-75	0	75*	.
C=CCn1c2ccccc2c(=O)c2cc(C#Cc3cc(OC)cc(OC)c3)ccc21	.	1	-87	-41	87*	.
O=C(Nc1nc(-c2cccc([N+](=O)[O-])c2)cs1)c1cccc([N+](=O)[O-])c1C(=O)O	-7	-3	-12	6	12	2
COc1ccc(-c2cc(-c3cc(F)ccc3O)[nH]n2)cc1OC	-4	9	-72	3	72*	.
Cc1nn(-c2ccccc2)c2c1C(c1ccc([N+](=O)[O-])cc1)N1C(=N2)C(=O)Nc2ccccc21 (stereo unspecified)	5	-4	-2	5	2	-5
CCOC(=O)c1[nH]cnc1N=Nc1c(O)ccc2ccccc12	-2	-4	-80	1	80*	-42
COc1ccc(/C=C2\COc3ccccc3C2=O)cc1OC	-6	6	13	-16	-13	-5
Cc1cc(NC(=O)CSc2nc(-c3cccs3)cc(C(F)(F)F)n2)no1	6	-13	-63	8	63	14
COc1cccc(/C=N/NC(=O)C(=O)Nc2ccccc2OC(F)(F)C(F)F)c1O	6	-1	-110	12	110*	-19
Cc1[nH]nc2c1/C(=N\O)CCC2	-3	2	14	-6	-14	5
C/C=C(\C)C(=O)OC1[C@H](OC(C)=O)C2(CO)C(CC1(C)C)C1=CCC3C4(C)CCC(O[C@@H]5O[C@H](C(=O)O)[C@@H](O[C@@H]6O[C@H](CO)[C@@H](O)[C@H](O)[C@H]6O)[C@H](O)[C@H]5O[C@H]5O[C@H](CO)[C@@H](O)[C@H](O)[C@H]5O)[C@](C)(CO)C4CCC3(C)[C@]1(C)C[C@H]2O (stereo partly specified)	.	30*	2	58*	-2	.
O=C(CSc1nnc(CNC(=O)c2cccc(C(F)(F)F)c2)o1)NC1CCCC1	.	4	15	-12	-15	7
S=C(N/N=C/c1cccs1)NC1CC2CCC1C2 (stereo unspecified)	.	-7	-25	.	25	3
COc1ccc(C(=O)Nc2nc3ccc(S(C)(=O)=O)cc3s2)cc1OC	-1	-2	-78	-10	78*	13
N/C(Cc1ccc(Cl)cc1)=N\OC(=O)C1CCCCC1	-1	2	0	-8	0	15
Cc1cccc2sc(NC(=O)c3cc(S(=O)(=O)N(C)C)ccc3N3CCCC3)nc12	-6	2	-76	7	76*	.
CCOC(=O)C1CCN(C(=O)c2ccc(OCC(=O)Nc3ccc(OCC)cc3)c(OC)c2)CC1	.	-5	-83	2	83*	.
O=C(N/N=C/c1sc(=O)n(-c2ccccc2)c1Cl)c1ccccc1	-3	-5	-85	-12	85*	-2
N#CC(c1ccccc1)c1ccc([N+](=O)[O-])cc1 (stereo unspecified)	.	8	.	.	.	.
Cc1cc2nc(/C=C/c3cccnc3)[nH]c2cc1C	.	11	2	-3	-2	-136
Cc1ccc(NC(=O)Nc2nnc([C@H]3C[C@H](O)[C@@H](CO)O3)s2)cc1	.	1	.	.	.	.
SMILES	TLR4 MyD88 comp	NOD2 RIPK2 PPI	SR-BI DiI-HDL act	TLR9-MyD88 block	SR-BI HDL uptake	Lipid droplet
O=c1[nH]c(C2CCN(S(=O)(=O)c3ccc4c(c3)OCCO4)CC2)nc2c1nnn2Cc1ccc(F)cc1	.	-7	94*	2	-94	-2
O=C(c1noc2c1CCCC2)N1CCCC(N2CCN(c3ccccc3F)CC2)C1 (stereo unspecified)	.	-2	-73	-23	73*	2
COc1ccc(CNC(=O)CSc2nnc3c(Cl)cc(C(F)(F)F)cn23)cc1OC	3	0	16	-6	-16	3
COc1ccccc1/C=N/NC(=O)c1cccc(NC(=O)c2ccccc2Cl)c1	-3	-9	-77	-2	77*	0
COc1ccc(OC)c(NC(=O)CCNS(=O)(=O)c2ccc3c(c2)CC(C)N3C(C)=O)c1 (stereo unspecified)	.	-6	.	-2	.	.
CCN(CC)S(=O)(=O)c1ccc(NC(=O)c2ccc(NS(C)(=O)=O)cc2)cc1	1	-4	-9	0	9	-16
Cc1ccc([N+](=O)[O-])cc1S(=O)(=O)NCC1COc2ccccc2O1 (stereo unspecified)	.	-12	-26	0	26	-13
CCOc1ccc(NC(=O)CN(C)C(=O)c2ccc(N3CCCCCC3)c([N+](=O)[O-])c2)cc1OCC	.	-2	-86	3	86*	.
COc1ccccc1CNC(=O)c1ccc2nc3[nH]c4ccccc4c3nc2c1	-4	-5	-35	-7	35	73*
CC(C)NC(=S)N/N=C/c1cccnc1	.	4	-12	3	12	1
O=C(Cn1cnc2cc([N+](=O)[O-])ccc2c1=O)Nc1ccc(N2CCOCC2)cc1	.	-4	-48	3	48	-13
Cn1c(=O)c2cc(NC(=O)CCc3ccccc3)ccc2n1-c1ccccc1F	.	2	.	.	.	.
Cc1nn(CCO)c2nc(-c3cccs3)cc(C(F)(F)F)c12	4	0	-7	0	7	8
Nc1ccc2c(c1)C(=O)CCC2	.	-2	.	8	.	.
O=C(Nc1nc2ccccc2s1)c1ccc(OCC2CCCO2)cc1 (stereo unspecified)	-8	-8	-41	-17	41	52*
CN(Cc1cccnc1)C(=O)c1ccc(Cl)c(NS(=O)(=O)c2ccc(F)cc2)c1	.	5	25	2	-25	.
O=C(c1ccccc1Cl)N(Cc1ccc(Cl)c(Cl)c1)N1C(=O)CCCC1=O	10	14	.	7	.	-4
O=[N+]([O-])c1cc(-c2nnc(Nc3ccccc3)c3ccccc23)ccc1N1CCOCC1	-6	-11	-74	-13	74*	-6
CC1OC(CC(=O)O)CC2=C1C(=O)c1c(O)cccc1C2=O (stereo unspecified)	.	78*	12	0	-12	.
CCOC(=O)/C(=C\c1ccccc1)C(=O)c1cc(C(C)=O)c(Nc2ccccc2)s1	4	2	-30	-3	30	10
O=C(Nc1nc2ccc(Br)cc2s1)c1ccco1	.	10	-93	-6	93*	10
O=C(Nc1nc2ccc(Cl)cc2s1)c1ccco1	12	-8	-17	0	17	1
COc1ccc(OC)c(Nc2nc(-c3cccs3)cs2)c1	4	3	-92	-10	92*	-2
Cc1ccc2c(CC(=O)NNC(=O)c3ccccc3O)coc2c1	.	-2	-106	-5	106*	.
